From article PMC10449099 (The Journal of Pharmacology and Experimental Therapeutics, 2023)
Each block holds one compound with its values, some of them ahead of it.

Tests used:
WT hKir6.1/hSUR2B [1] = target: T1, WT hKir6.1/hSUR2B (Homo sapiens, UniProt O60706+Q15842); assay type: cell-based; conditions: for activation of Tl influx by KCO: KCOs at presumably maximal concentrations
hKir6.1[V65M]/hSUR2B = hKir6.1[V65M]/hSUR2B (Homo sapiens, UniProt O60706+Q15842, V65M); assay: Thallium flux assay, Kir6.1[V65M] stable cells; assay type: cell-based; conditions: for activation of Tl influx by KCO: KCOs at presumably maximal concentrations, compared with WT
Sequence of hKir6.1[V65M]/hSUR2B (Q15842 whole entry V65M): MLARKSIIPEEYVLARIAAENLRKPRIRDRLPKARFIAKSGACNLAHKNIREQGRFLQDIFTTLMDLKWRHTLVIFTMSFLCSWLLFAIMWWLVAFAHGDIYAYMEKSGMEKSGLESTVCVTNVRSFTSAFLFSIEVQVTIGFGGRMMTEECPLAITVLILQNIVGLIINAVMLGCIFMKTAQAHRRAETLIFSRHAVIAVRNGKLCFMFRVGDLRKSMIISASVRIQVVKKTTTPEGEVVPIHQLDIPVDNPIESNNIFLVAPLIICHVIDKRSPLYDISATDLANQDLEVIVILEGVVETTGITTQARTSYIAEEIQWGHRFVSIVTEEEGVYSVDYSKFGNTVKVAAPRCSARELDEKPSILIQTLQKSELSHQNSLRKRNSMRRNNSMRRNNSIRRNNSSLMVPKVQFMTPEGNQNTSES
Sequence of hKir6.1[V65M]/hSUR2B (O60706 1-1549 isoform O60706-2, stated change not applied): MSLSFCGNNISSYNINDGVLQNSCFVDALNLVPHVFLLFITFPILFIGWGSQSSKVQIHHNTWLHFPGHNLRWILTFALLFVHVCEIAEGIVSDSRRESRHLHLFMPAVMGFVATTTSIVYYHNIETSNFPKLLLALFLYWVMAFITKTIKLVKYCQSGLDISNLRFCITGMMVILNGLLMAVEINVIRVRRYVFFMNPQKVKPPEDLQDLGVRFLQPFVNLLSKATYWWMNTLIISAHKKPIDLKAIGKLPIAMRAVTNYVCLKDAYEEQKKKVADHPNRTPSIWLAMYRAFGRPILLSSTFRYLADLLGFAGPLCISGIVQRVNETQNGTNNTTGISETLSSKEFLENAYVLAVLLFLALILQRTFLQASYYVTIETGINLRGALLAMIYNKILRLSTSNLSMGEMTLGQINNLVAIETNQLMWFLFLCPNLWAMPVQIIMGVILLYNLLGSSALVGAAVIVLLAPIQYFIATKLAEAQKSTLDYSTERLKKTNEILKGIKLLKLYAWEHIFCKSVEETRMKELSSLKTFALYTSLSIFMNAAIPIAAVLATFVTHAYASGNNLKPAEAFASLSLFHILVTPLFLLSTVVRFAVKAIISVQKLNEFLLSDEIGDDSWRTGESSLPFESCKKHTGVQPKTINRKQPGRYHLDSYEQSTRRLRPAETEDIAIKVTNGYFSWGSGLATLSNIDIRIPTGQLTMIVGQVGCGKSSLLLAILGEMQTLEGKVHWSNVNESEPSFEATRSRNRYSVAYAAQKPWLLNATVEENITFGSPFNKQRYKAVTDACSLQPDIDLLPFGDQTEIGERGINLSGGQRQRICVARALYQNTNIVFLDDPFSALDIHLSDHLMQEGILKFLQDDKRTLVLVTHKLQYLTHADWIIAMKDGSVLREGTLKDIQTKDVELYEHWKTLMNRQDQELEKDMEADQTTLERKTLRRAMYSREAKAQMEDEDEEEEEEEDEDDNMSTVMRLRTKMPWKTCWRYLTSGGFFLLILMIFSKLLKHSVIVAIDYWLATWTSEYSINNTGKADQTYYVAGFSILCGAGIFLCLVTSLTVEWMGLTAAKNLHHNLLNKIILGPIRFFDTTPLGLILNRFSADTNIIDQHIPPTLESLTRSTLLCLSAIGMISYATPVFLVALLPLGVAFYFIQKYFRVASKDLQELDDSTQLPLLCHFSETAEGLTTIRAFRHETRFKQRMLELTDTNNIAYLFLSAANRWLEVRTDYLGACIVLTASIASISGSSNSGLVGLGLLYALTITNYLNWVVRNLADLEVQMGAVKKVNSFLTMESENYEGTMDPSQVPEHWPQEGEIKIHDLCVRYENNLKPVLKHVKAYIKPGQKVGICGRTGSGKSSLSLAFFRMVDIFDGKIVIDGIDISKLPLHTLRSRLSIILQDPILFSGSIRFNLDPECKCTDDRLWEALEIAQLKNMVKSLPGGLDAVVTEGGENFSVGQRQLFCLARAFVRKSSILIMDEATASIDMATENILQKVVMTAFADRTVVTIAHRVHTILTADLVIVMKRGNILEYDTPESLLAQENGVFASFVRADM

hKir6.1/hSUR2B[R1154Q] = hKir6.1/hSUR2B[R1154Q] (Homo sapiens, UniProt O60706+Q15842, R1154Q); assay: Thallium flux assay, SUR2B[R1154Q] stable cells; assay type: cell-based; conditions: KCOs at presumably maximal concentrations
Sequence of hKir6.1/hSUR2B[R1154Q] (Q15842 whole entry): as the sequence (Q15842 whole entry V65M) above, with M65V counted along it
Sequence of hKir6.1/hSUR2B[R1154Q] (O60706 1-1549 isoform O60706-2 R1154Q): as the sequence (O60706 1-1549 isoform O60706-2, stated change not applied) above, with R1154Q counted along it
In short: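 Doxycycline-induced stable HEK293 cells on poly-L-lysine were loaded 1 h with Fluozin-2 in HBSS. […] Ex 485/em 528 nm was read every 2 s for 2 min, with Tl+ added at 20 s. Blank-subtracted, pre-Tl-normalized traces were fit single-exponentially, giving initial rate at t=0; n = 3–4.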

[2] = target: Kir6.1/SUR2B[R1154Q] mutant channels (Homo sapiens, UniProt O60706+Q15842, R1154Q); assay: Whole-cell patch-clamp, stably transfected R1154Q mutant channels; assay type: cell-based
Sequence of Kir6.1/SUR2B[R1154Q] mutant channels (Q15842 whole entry): as the sequence (Q15842 whole entry V65M) above, with M65V counted along it
Sequence of Kir6.1/SUR2B[R1154Q] mutant channels (O60706 1-1549 isoform O60706-2 R1154Q): as the sequence (O60706 1-1549 isoform O60706-2, stated change not applied) above, with R1154Q counted along it

[3] = test system: hKir6.1/hSUR2B with hSUR2B mutations (A478V, indel1055, R1154Q, R1154W); assay: Thallium flux assay, all cell lines with hSUR2B mutations; assay type: cell-based, human; conditions: all hSUR2B mutant cell lines
In short: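 Doxycycline-induced stable hKir6.1/hSUR2B-mutant HEK293 cells on poly-L-lysine were loaded 1 h with Fluozin-2 in HBSS. […] Ex 485/em 528 nm was read every 2 s for 2 min, with Tl+ added at 20 s. Blank-subtracted traces normalized to pre-Tl fluorescence were fit with a single exponential; initial rate was the derivative at t=0.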

WT Kir6.1/SUR2B channels = WT Kir6.1/SUR2B channels (Homo sapiens, UniProt O60706+Q15842); assay: Whole-cell patch-clamp, stably transfected WT channels; assay type: cell-based; conditions: Vm -60 mV
Sequence of WT Kir6.1/SUR2B channels (Q15842 whole entry): as the sequence (Q15842 whole entry V65M) above, with M65V counted along it
Sequence of WT Kir6.1/SUR2B channels (O60706 1-1549 isoform O60706-2): as the sequence (O60706 1-1549 isoform O60706-2, stated change not applied) above

hKir6.1[E189K]/hSUR2B = hKir6.1[E189K]/hSUR2B (Homo sapiens, UniProt O60706+Q15842, E189K); assay: Thallium flux assay, Kir6.1[E189K] stable cells; assay type: cell-based
Sequence of hKir6.1[E189K]/hSUR2B (Q15842 whole entry E189K): as the sequence (Q15842 whole entry V65M) above, with M65V, E189K counted along it
Sequence of hKir6.1[E189K]/hSUR2B (O60706 1-1549 isoform O60706-2, stated change not applied): as the sequence (O60706 1-1549 isoform O60706-2, stated change not applied) above

hKir6.1[A46V]/hSUR2B = hKir6.1[A46V]/hSUR2B (Homo sapiens, UniProt O60706+Q15842, A46V); assay: Thallium flux assay, Kir6.1[A46V] stable cells; assay type: cell-based
Sequence of hKir6.1[A46V]/hSUR2B (Q15842 whole entry A46V): as the sequence (Q15842 whole entry V65M) above, with A46V, M65V counted along it
Sequence of hKir6.1[A46V]/hSUR2B (O60706 1-1549 isoform O60706-2, stated change not applied): as the sequence (O60706 1-1549 isoform O60706-2, stated change not applied) above

hKir6.1[C176S]/hSUR2B = hKir6.1[C176S]/hSUR2B (Homo sapiens, UniProt O60706+Q15842, C176S); assay: Thallium flux assay, Kir6.1[C176S] stable cells; assay type: cell-based
Sequence of hKir6.1[C176S]/hSUR2B (Q15842 whole entry C176S): as the sequence (Q15842 whole entry V65M) above, with M65V, C176S counted along it
Sequence of hKir6.1[C176S]/hSUR2B (O60706 1-1549 isoform O60706-2, stated change not applied): as the sequence (O60706 1-1549 isoform O60706-2, stated change not applied) above

hKir6.1[D338E]/hSUR2B = hKir6.1[D338E]/hSUR2B (Homo sapiens, UniProt O60706+Q15842, D338E); assay: Thallium flux assay, Kir6.1[D338E] stable cells; assay type: cell-based
Sequence of hKir6.1[D338E]/hSUR2B (Q15842 whole entry D338E): as the sequence (Q15842 whole entry V65M) above, with M65V, D338E counted along it
Sequence of hKir6.1[D338E]/hSUR2B (O60706 1-1549 isoform O60706-2, stated change not applied): as the sequence (O60706 1-1549 isoform O60706-2, stated change not applied) above

WT hKir6.1/hSUR2B [4] = target: T1, WT hKir6.1/hSUR2B; assay: DiBAC4; assay type: cell-based; conditions: WT cells
In short: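 WT hKir6.1/hSUR2B and untransfected landing-pad HEK293 cells were loaded ≥30 min with 3 μM DiBAC4(3) in 1 mM K+ buffer. […] Background-subtracted mean cell fluorescence was normalized to untreated cells, n = 4–6. K conductance was estimated with a simplified Goldman-Hodgkin-Katz equation.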

hSUR2B[R1154W] = hSUR2B[R1154W] (Homo sapiens, UniProt O60706+Q15842, R1154W); assay: DiBAC4; assay type: cell-based; conditions: basal activity without KCO
Sequence of hSUR2B[R1154W] (Q15842 whole entry): as the sequence (Q15842 whole entry V65M) above, with M65V counted along it
Sequence of hSUR2B[R1154W] (O60706 1-1549 isoform O60706-2 R1154W): as the sequence (O60706 1-1549 isoform O60706-2, stated change not applied) above, with R1154W counted along it
In short: (§1)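 Stable landing-pad HEK293 lines expressing hKir6.1/hSUR2B mutants were induced with doxycycline (4 μg/ml) and grown 1 day on poly-L-lysine. Cells were washed in low-K buffer (1 mM KCl, HEPES, pH 7.4), then incubated ≥30 min with 3 μM DiBAC4(3) plus blocker (glibenclamide, repaglinide or PNU37883A), without opener. Cells were segmented by red fluorescence, background-subtracted and mean-intensity averaged over duplicate images.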

[5] = test system: hKir6.1 mutations, particularly V65M, C176S and E189K; assay: DiBAC4; assay type: cell-based, human; conditions: for sensitivity of mutation-caused hyperpolarization to reversal by inhibitor: basal activity without KCO, hKir6.1 mutations, particularly V65M, C176S, E189K
In short: as §1

SUR2[A478V] mice = conditions: ref McClenaghan et al., 2020b; cited from earlier work
hKir6.1[A46V] = hKir6.1[A46V] (Homo sapiens, UniProt O60706+Q15842, A46V); assay: DiBAC4; assay type: cell-based; conditions: basal activity without KCO
Sequence of hKir6.1[A46V] (Q15842 whole entry A46V): as the sequence (Q15842 whole entry V65M) above, with A46V, M65V counted along it
Sequence of hKir6.1[A46V] (O60706 1-1549 isoform O60706-2, stated change not applied): as the sequence (O60706 1-1549 isoform O60706-2, stated change not applied) above
In short: as §1

[6] = test system: hSUR2B mutations (A478V, R1154Q, indel1055); assay: DiBAC4; assay type: cell-based, human; conditions: for reversal of mutation-caused hyperpolarization by inhibitor: basal activity without KCO, hSUR2B A478V, R1154Q, indel1055
In short: as §1

gastric motility = conditions: ref York et al., 2020; cited from earlier work
Kir6.1[D338E] = Kir6.1[D338E] (Homo sapiens, UniProt O60706+Q15842, D338E); assay: DiBAC4; assay type: cell-based; conditions: basal activity without KCO; printed hKir6.1[G338E]
Sequence of Kir6.1[D338E] (Q15842 whole entry D338E): as the sequence (Q15842 whole entry V65M) above, with M65V, D338E counted along it
Sequence of Kir6.1[D338E] (O60706 1-1549 isoform O60706-2, stated change not applied): as the sequence (O60706 1-1549 isoform O60706-2, stated change not applied) above

cardiac function = conditions: ref Humphrey et al., 1996; cited from earlier work
[7] = most SUR2B CS mutations, basal activity

T1 sequence (Q15842 whole entry): as the sequence (Q15842 whole entry V65M) above, with M65V counted along it
T1 sequence (O60706 1-1549 isoform O60706-2): as the sequence (O60706 1-1549 isoform O60706-2, stated change not applied) above

activation of Tl influx by KCO (hKir6.1[V65M]/hSUR2B; hKir6.1[V65M]): measurable activation
activation of Tl influx by KCO (hKir6.1/hSUR2B[R1154Q]): not activated
SMILES: O=C(NCCO[N+](=O)[O-])c1cccnc1 [nicorandil]
activation of Tl influx by KCO (WT hKir6.1/hSUR2B [1]; WT): only activated by pinacidil and cromakalim

increase of whole-cell current by pinacidil (IPin/IBasal) ([2]; Vm -60 mV): ~10 fold
increase of whole-cell current by pinacidil (IPin/IBasal) (WT Kir6.1/SUR2B channels): ~150 fold
Hill coefficient, pinacidil activation (hKir6.1[E189K]/hSUR2B; Kir6.1[E189K], fit with eq. 3): 1.3 ± 0.4
Hill coefficient, pinacidil activation (hKir6.1[A46V]/hSUR2B; fit with eq. 3): 1.9 ± 0.2
maximum channel activity with pinacidil compared with WT (hKir6.1[C176S]/hSUR2B; Kir6.1[C176S], Tl influx dose-response): much higher
Hill coefficient, pinacidil activation (hKir6.1[C176S]/hSUR2B; Kir6.1[C176S], fit with eq. 3): 1.2 ± 0.1
pinacidil concentration at which Tl influx activation reached maximum (WT hKir6.1/hSUR2B [1]; WT channels): 100 µM
activation of Tl influx by KCO (WT hKir6.1/hSUR2B [1]; WT): activated
Hill coefficient, pinacidil activation (WT hKir6.1/hSUR2B [1]; WT, fit with eq. 3): 2.6 ± 1.0
channel activity at very high concentration of pinacidil (hKir6.1[V65M]/hSUR2B; Kir6.1[V65M], 300 μM pinacidil): slightly decreased
Hill coefficient, pinacidil activation (hKir6.1[V65M]/hSUR2B; Kir6.1[V65M], fit with eq. 3): 1.2 ± 0.0
activation of Tl influx by KCO (hKir6.1[V65M]/hSUR2B; hKir6.1[V65M]): enhanced activation
Hill coefficient, pinacidil activation (hKir6.1[D338E]/hSUR2B; Kir6.1[D338E], fit with eq. 3): 1.7 ± 0.1
activation of Tl influx by KCO (hKir6.1/hSUR2B[R1154Q]): not activated
DiBAC4(3) signal changes at 10 μM pinacidil (WT hKir6.1/hSUR2B [4]; 10 μM pinacidil): almost saturated
effect on membrane potential (DiBAC4(3) fluorescence) (WT hKir6.1/hSUR2B [4]; 1 mM [K+]o): dose-dependently hyperpolarized
potency of hyperpolarization, comparison (WT hKir6.1/hSUR2B [4]; 1 mM [K+]o): more potent than diazoxide
share of the DiBAC4(3) signal change that occurs at <3 μM pinacidil (WT hKir6.1/hSUR2B [4]; <3 μM pinacidil, activation of <20% of maximal WT conductance): ~80%
SMILES: CC(N/C(=N\C#N)Nc1ccncc1)C(C)(C)C (centres unmarked) [pinacidil]
response of Tl-influx rate to pinacidil activation ([3]; pinacidil 100 μM): essentially insensitive

Tl-influx rate with forskolin (hKir6.1[E189K]/hSUR2B; hKir6.1[E189K], 10 μM forskolin): increased
Tl-influx rate with forskolin (hKir6.1[C176S]/hSUR2B; hKir6.1[C176S], 10 μM forskolin): increased
Tl influx signal with forskolin (WT hKir6.1/hSUR2B [1]; WT, 10 μM forskolin): failed to generate measurable
Tl-influx rate with forskolin (hKir6.1[V65M]/hSUR2B; hKir6.1[V65M], 10 μM forskolin): increased
Tl-influx rate with forskolin (hKir6.1[D338E]/hSUR2B; hKir6.1[D338E], 10 μM forskolin): increased
effect of forskolin on membrane potential (DiBAC4(3)) (WT hKir6.1/hSUR2B [4]; 10 μM forskolin): significant hyperpolarization
SMILES: C=C[C@@]1(C)CC(=O)[C@]2(O)[C@@]3(C)[C@@H](O)CCC(C)(C)[C@@H]3[C@H](O)[C@H](OC(C)=O)[C@@]2(C)O1 [forskolin]
response of Tl-influx rate to forskolin ([3]; 10 μM forskolin): essentially insensitive

glibenclamide sensitivity (IPin+Glib/IPin) compared with WT ([2]; pinacidil-activated current): markedly reduced
sensitivity of mutation-caused hyperpolarization to reversal by inhibitor (hSUR2B[R1154W]): uniquely insensitive
Hill coefficient, glibenclamide inhibition (hKir6.1[E189K]/hSUR2B; Kir6.1[E189K], 100 μM pinacidil, fit with eq. 4): 1.0 ± 0.2
Hill coefficient, glibenclamide inhibition (hKir6.1[A46V]/hSUR2B; 100 μM pinacidil, fit with eq. 4): 1.9 ± 0.3
Hill coefficient, glibenclamide inhibition (hKir6.1[C176S]/hSUR2B; Kir6.1[C176S], 100 μM pinacidil, fit with eq. 4): 1.1 ± 0.5
Hill coefficient, glibenclamide inhibition (WT hKir6.1/hSUR2B [1]; WT, 100 μM pinacidil, fit with eq. 4): 2.9 ± 6.0
Hill coefficient, glibenclamide inhibition (hKir6.1[V65M]/hSUR2B; Kir6.1[V65M], 100 μM pinacidil, fit with eq. 4): 1.8 ± 0.8
Hill coefficient, glibenclamide inhibition (hKir6.1[D338E]/hSUR2B; Kir6.1[D338E], 100 μM pinacidil, fit with eq. 4): 1.5 ± 0.4
reversal of mutation-caused hyperpolarization by inhibitor (hKir6.1[A46V]): readily reversed
SMILES: COc1ccc(Cl)cc1C(=O)NCCc1ccc(S(=O)(=O)NC(=O)NC2CCCCC2)cc1 [glibenclamide]
sensitivity of mutation-caused hyperpolarization to reversal by inhibitor [5]: very poorly sensitive
effect on CS-associated cardiovascular abnormalities (SUR2[A478V] mice): reversed CS-associated cardiovascular abnormalities
reversal of mutation-caused hyperpolarization by inhibitor [6]: readily reversed
glibenclamide concentration that effectively blocked basal activity [6, 7]: 100 to 300 nM
glibenclamide concentration that markedly inhibited ([6]; most SUR2 CS mutations): < 100 nM
effect on gastric motility (gastric motility): restored gastric motility

reversal of mutation-caused hyperpolarization by inhibitor (hKir6.1[A46V]): readily reversed
SMILES: CCOc1cc(CC(=O)N[C@@H](CC(C)C)c2ccccc2N2CCCCC2)ccc1C(=O)O [repaglinide]
sensitivity of mutation-caused hyperpolarization to reversal by inhibitor [5]: very poorly sensitive
reversal of mutation-caused hyperpolarization by inhibitor [6]: readily reversed
block of basal activity compared with glibenclamide [6, 7]: more effectively

Second part, the compound before the results:

SMILES: CC1=NS(=O)(=O)c2cc(Cl)ccc2N1 [diazoxide]
activation of Tl influx by KCO (WT hKir6.1/hSUR2B [1]; WT): no effect
activation of Tl influx by KCO (hKir6.1[V65M]/hSUR2B; hKir6.1[V65M]): measurable activation
activation of Tl influx by KCO (hKir6.1/hSUR2B[R1154Q]): not activated
concentrations generating clear KATP-dependent hyperpolarization signals (WT hKir6.1/hSUR2B [4]; 1 mM [K+]o): above 1 μM
effect on membrane potential (DiBAC4(3) fluorescence) (WT hKir6.1/hSUR2B [4]; 1 mM [K+]o): dose-dependently hyperpolarized

SMILES: CC1(C)Oc2ccc(C#N)cc2C(N2CCCC2=O)C1O (centres unmarked) [cromakalim]
activation of Tl influx by KCO (WT hKir6.1/hSUR2B [1]; WT): activated
activation of Tl influx by KCO (hKir6.1[V65M]/hSUR2B; hKir6.1[V65M]): enhanced activation
activation of Tl influx by KCO (hKir6.1/hSUR2B[R1154Q]): not activated

SMILES: C1CCC(N=C(NC23CC4CC(CC(C4)C2)C3)N2CCOCC2)CC1.Cl [PNU37883A]
inhibition of basal Kir6.1 mutation activities, comparison ([5]; at saturating doses): more effective than glibenclamide or repaglinide
sensitivity of mutation-caused hyperpolarization to reversal by inhibitor [5]: very poorly sensitive
sensitivity of mutation-caused hyperpolarization to reversal by inhibitor (Kir6.1[D338E]): uniquely insensitive
reversal of mutation-caused hyperpolarization by inhibitor (hKir6.1[A46V]): readily reversed
reversal of mutation-caused hyperpolarization by inhibitor [6]: readily reversed
effects on cardiac function (cardiac function): Fatal effects
